According to article PMC12124638 (Journal of medicinal chemistry, 2017):
Non-standard residues stand in square brackets, D forms with d. Residues, ends and D or L forms follow the SMILES beside them. *: point of attachment. Cha = N[C@@H](CC1CCCCC1)C(=O)O; Decanoyl = CCCCCCCCCC(=O)*; Heptanoyl = CCCCCCC(=O)*; Octanoyl = CCCCCCCC(=O)*; Dab = NCC[C@H](N)C(=O)O; Hexanoyl = CCCCCC(=O)*

Key:
[1] = tested on: methicillin-resistant S. aureus ATCC 43300
[2] = tested on: Acinetobacter baumannii ATCC 19606; experiment: Sensitization to antibiotics, checkerboard MIC; format: cell-based; conditions: for Sensitization factor, rifampicin, Acinetobacter baumannii ATCC 19606: ratio of the MIC in the absence of paenipeptins to that in the presence of 4 μg/mL
P. aeruginosa ATCC 27853 [3] = experiment: Cytoplasmic membrane integrity assay, DiSC3; format: cell-based, Pseudomonas aeruginosa; conditions: increase of DiSC3(5) fluorescence; tested 8–64 μg/mL; buffer with 0.2 mM EDTA
[4] = tested on: Escherichia coli ATCC 25922; experiment: MIC in 95% human serum; format: cell-based; conditions: against both E. coli and S. aureus; 95% human serum versus TSB
S. aureus ATCC 29213 [5] = experiment: Time-kill assay; format: cell-based, Staphylococcus aureus; conditions: for reduction of viable S. aureus cells: after 4 h
How it was run: (§1)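 Time-kill is run with test compound at 8, 16 and 32 μg/mL. Surviving cells are counted by plating on TSA at 0, 2, 4, 6 and 24 h. Three independent experiments are run, one replicate each. Results are given as mean ± standard deviation, and final-timepoint counts are compared by ANOVA with Tukey HSD.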

P. aeruginosa ATCC 27853 [6] = experiment: Time-kill assay; format: cell-based, Pseudomonas aeruginosa
How it was run: as §1

S. aureus ATCC 29213 [7] = experiment: Cytoplasmic membrane integrity assay, DiSC3; format: cell-based, Staphylococcus aureus; conditions: increase of DiSC3(5) fluorescence; tested 8–64 μg/mL
S. aureus ATCC 29213 [8] = experiment: Potassium ion release assay, PBFI probe; format: cell-based, Staphylococcus aureus; conditions: PBFI fluorescence; tested 8–64 μg/mL
P. aeruginosa ATCC 27853 [9] = experiment: Impact of purified lipopolysaccharide; format: cell-based, Pseudomonas aeruginosa; conditions: LPS from E. coli O111:B4 at 100 μg/ml; analogue 17 at 16 μg/mL; 37°C, 60 min
How it was run: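 Cells are diluted in TSB to about 10^6 CFU/mL. E. coli O111:B4 LPS (final 10, 25, 50 or 100 μg/mL) is added, then test compound at final 16 μg/mL. Incubation is 60 min at 37 °C with shaking at 200 rpm. Survivors are counted on TSA. Three independent experiments are run, one replicate each. Counts are analysed by ANOVA and Tukey HSD.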

P. aeruginosa ATCC 27853 [10] = experiment: Catheter-associated biofilm in vitro; format: cell-based, Pseudomonas aeruginosa; conditions: 40× MIC (40 μg/ml), 72 h exposure, n=6
P. aeruginosa ATCC 27853 [11] = experiment: Potassium ion release assay, PBFI probe; format: cell-based, Pseudomonas aeruginosa; conditions: PBFI fluorescence; tested 8–64 μg/mL
[12] = tested on: methicillin-resistant S. aureus strain LAC; experiment: Catheter-associated biofilm in vitro; format: cell-based, Staphylococcus aureus; conditions: for reduction of viable biofilm-associated S. aureus cells: established catheter biofilm, n=6 catheters
[13] = tested on: Klebsiella pneumoniae ATCC 13883; experiment: Sensitization to antibiotics, checkerboard MIC; format: cell-based; conditions: for Sensitization factor, clarithromycin, Klebsiella pneumoniae ATCC 13883: MIC without / with 4 μg/mL paenipeptin; for Sensitization factor, rifampicin, Klebsiella pneumoniae ATCC 13883: ratio of the MIC in the absence of paenipeptins to that in the presence of 4 μg/mL
Gram-negative bacteria = conditions: cited from earlier work
P. aeruginosa ATCC 27853 [14] = tested on: P. aeruginosa ATCC 27853
[15] = cited from earlier work
K. pneumoniae UAMS-KPPR3 = experiment: MIC, polymyxin-resistant strain; format: cell-based, Klebsiella pneumoniae; conditions: polymyxin-resistant derivative of K. pneumoniae ATCC 13883
[16] = tested on: Klebsiella pneumoniae AR 0109; experiment: MIC, polymyxin-resistant strain; format: cell-based; conditions: FDA-CDC Antibiotic-Resistance Bank
E. coli UAMS-ECPR2 = format: cell-based, Escherichia coli; conditions: polymyxin-resistant derivative of E. coli ATCC 25922
K. pneumoniae UAMS-KPPR1 = experiment: MIC, polymyxin-resistant strain; format: cell-based, Klebsiella pneumoniae; conditions: polymyxin-resistant derivative of K. pneumoniae ATCC 13883
E. coli UAMS-ECPR1 = experiment: MIC, polymyxin-resistant strain; format: cell-based, Escherichia coli; conditions: polymyxin-resistant derivative of E. coli ATCC 25922
[17] = MIC without / with 4 μg/mL paenipeptin

## CCCCCCCCCC(=O)N[C@@H](CCN)C(=O)N[C@H](C(=O)N[C@H](C(=O)N[C@H](CC(C)C)C(=O)N[C@@H](CC(C)C)C(=O)N[C@@H](CCN)C(=O)N[C@@H](C(=O)N[C@@H](CC(C)C)C(=O)N[C@@H](CO)C(N)=O)C(C)C)[C@@H](C)O)[C@@H](C)CC [Analogue 13] (Decanoyl-[Dab]IT[dL]L[Dab][dV]LS-NH2)
[1]
  MIC, S. aureus ATCC 43300: >32 µg/mL
A. baumannii ATCC 19606
  MIC, A. baumannii ATCC 19606: >32 µg/mL
[2]; against Acinetobacter and Klebsiella
  synergism with rifampicin, in words: did not show synergism

## CC(C)C[C@H](NC(=O)[C@@H](Cc1ccccc1)NC(=O)[C@H](CCN)NC(=O)[C@H](Cc1ccccc1)NC(=O)[C@H](CCN)NC(=O)[C@@H](N)CC1CCCCC1)C(=O)N[C@@H](CCN)C(=O)N[C@H](CC(C)C)C(=O)N[C@@H](Cc1ccccc1)C(=O)N[C@@H](CO)C(N)=O [Analogue 17] (H-[Cha][Dab]F[Dab][dF]L[Dab][dL]FS-NH2)
P. aeruginosa ATCC 27853 [3]
  concentration that depolarized the membrane potential: ≥ 16 µg/mL
[4]
  increase in MIC in the presence of human serum: 8 to 16 fold
  reduction in activity in the presence of human serum: 88–94%
S. aureus ATCC 29213 [5]; 8 μg/ml
  viable S. aureus cells on exposure: Regrowth
S. aureus ATCC 29213 [5]; 16 μg/ml
  reduction of viable S. aureus cells: 3.1 logs
S. aureus ATCC 29213 [5]; 32 μg/ml
  reduction of viable S. aureus cells: 5.4 logs
P. aeruginosa ATCC 27853 [6]; 8 μg/ml, 2 h
  reduction of viable P. aeruginosa cells: 2.2 log
P. aeruginosa ATCC 27853 [6]; 8 μg/ml, 24 h
  viable P. aeruginosa cells at 24 h: significant bacterial regrowth
P. aeruginosa ATCC 27853 [6]; 16 μg/ml, within 2 h
  reduction of viable P. aeruginosa cells: 3.7 logs
P. aeruginosa ATCC 27853 [6]; 32 μg/ml or 16 μg/ml, 24 h
  viable P. aeruginosa cells after 24 h exposure: no viable cells were detected
P. aeruginosa ATCC 27853 [6]; 32 μg/ml, within 2 h
  reduction of viable P. aeruginosa cells: 5.1 logs
S. aureus ATCC 29213 [7]
  concentration that depolarized the membrane potential: ≥ 16 µg/mL
S. aureus ATCC 29213 [8]
  concentration that significantly released intracellular potassium ions: 32 to 64 µg/mL
P. aeruginosa ATCC 27853 [9]
  impact of purified LPS on bactericidal activity: neutralized the bactericidal activity
P. aeruginosa ATCC 27853 [10]
  reduction in the number of viable P. aeruginosa cells in an established biofilm: 2.6 log
P. aeruginosa ATCC 27853 [11]
  concentration that significantly released intracellular potassium ions: 32 to 64 µg/mL
[12]; 40 μg/mL (5 × MIC), 72 h exposure
  reduction of viable biofilm-associated S. aureus cells: 3 log
[12]; 160 μg/mL (20 × MIC), 72 h exposure
  reduction of viable biofilm-associated S. aureus cells: 5 log
[12]; 20 times the MIC of each antibiotic, six catheters, 72 h exposure
  catheters completely cleared of viable bacteria: 50%

## CCCCCCCC(=O)N[C@@H](CCN)C(=O)N[C@H](C(=O)N[C@@H](CCN)C(=O)N[C@H](Cc1ccccc1)C(=O)N[C@@H](CC(C)C)C(=O)N[C@@H](CCN)C(=O)N[C@@H](C(=O)N[C@@H](CC(C)C)C(=O)N[C@@H](CCN)C(N)=O)C(C)C)[C@@H](C)CC [Analogue 9] (Octanoyl-[Dab]I[Dab][dF]L[Dab][dV]L[Dab]-NH2)
[13]
  Sensitization factor, clarithromycin, Klebsiella pneumoniae ATCC 13883: 2,048
  Sensitization factor, rifampicin, Klebsiella pneumoniae ATCC 13883: ≥8,192
[2]; [17]
  Sensitization factor, clarithromycin, Acinetobacter baumannii ATCC 19606: 4,096–8,192
  Sensitization factor, erythromycin, Acinetobacter baumannii ATCC 19606: 128–256
  Sensitization factor, vancomycin, Acinetobacter baumannii ATCC 19606: 64–128
[2]
  Sensitization factor, rifampicin, Acinetobacter baumannii ATCC 19606: 8,192

## CCCCCCCCCC(=O)N[C@@H](CCN)C(=O)N[C@H](C(=O)N[C@@H](CCN)C(=O)N[C@H](Cc1ccccc1)C(=O)N[C@@H](CC(C)C)C(=O)N[C@@H](CCN)C(=O)N[C@@H](C(=O)N[C@@H](CC(C)C)C(=O)N[C@@H](CO)C(N)=O)C(C)C)[C@@H](C)CC [Analogue 12] (Decanoyl-[Dab]I[Dab][dF]L[Dab][dV]LS-NH2)
[12]; data not shown
  activity in the context of an established catheter-associated biofilm: no activity

## CO[C@H]1/C=C/O[C@@]2(C)Oc3c(C)c(O)c4c(O)c(c(/C=N/N5CCN(C)CC5)c(O)c4c3C2=O)NC(=O)/C(C)=C\C=C\[C@H](C)[C@H](O)[C@@H](C)[C@@H](O)[C@@H](C)[C@H](OC(C)=O)[C@@H]1C [rifampicin, reference compound]
Gram-negative bacteria
  MIC of rifampicin against Gram-negative bacteria without C10X: 8 to 32 µg/mL
[2]; Acinetobacter baumannii, ATCC19606, read-out: MIC of rifampicin alone, in μM
  MIC: 19.4 µM

## CCCCCCCC(=O)N[C@@H](CCN)C(=O)N[C@@H](CCN)C(=O)N[C@@H](CCN)C(=O)N[C@H](Cc1ccccc1)C(=O)N[C@@H](CC(C)C)C(=O)N[C@@H](CCN)C(=O)N[C@@H](C(=O)N[C@@H](CC(C)C)C(=O)N[C@@H](CCN)C(N)=O)C(C)C [Analogue 10] (Octanoyl-[Dab][Dab][Dab][dF]L[Dab][dV]L[Dab]-NH2)
[1]
  MIC, S. aureus ATCC 43300: >32 µg/mL
A. baumannii ATCC 19606
  MIC, A. baumannii ATCC 19606: >32 µg/mL
[2]
  Sensitization factor, rifampicin, Acinetobacter baumannii ATCC 19606: 256–512
P. aeruginosa ATCC 27853 [14]
  MIC, P. aeruginosa ATCC 27853: 16 to 32 µg/mL

## CCCCCC(=O)N[C@@H](CCN)C(=O)N[C@H](C(=O)N[C@@H](CCN)C(=O)N[C@H](Cc1ccccc1)C(=O)N[C@@H](CC(C)C)C(=O)N[C@@H](CCN)C(=O)N[C@@H](C(=O)N[C@@H](CC(C)C)C(=O)N[C@@H](CO)C(N)=O)C(C)C)[C@@H](C)CC [Analogue 1] (Hexanoyl-[Dab]I[Dab][dF]L[Dab][dV]LS-NH2)
[13]
  Sensitization factor, rifampicin, Klebsiella pneumoniae ATCC 13883: 8,192
[2]
  Sensitization factor, rifampicin, Acinetobacter baumannii ATCC 19606: 4,096–8,192

## CCCCCCCCCC(=O)N[C@@H](Cc1c[nH]c2ccccc12)C(=O)N[C@H](CC(N)=O)C(=O)N[C@@H](CC(=O)O)C(=O)N[C@@H]1C(=O)NCC(=O)N[C@@H](CCCN)C(=O)N[C@@H](CC(=O)O)C(=O)N[C@H](C)C(=O)N[C@@H](CC(=O)O)C(=O)NCC(=O)N[C@H](CO)C(=O)N[C@@H]([C@H](C)CC(=O)O)C(=O)N[C@@H](CC(=O)c2ccccc2N)C(=O)O[C@@H]1C [daptomycin]
[15]
  bound to plasma proteins: 94%

## CC[C@H](C)[C@H](NC(=O)[C@H](CCN)NC(=O)[C@@H](N)CC1CCCCC1)C(=O)N[C@@H](CCN)C(=O)N[C@H](Cc1ccccc1)C(=O)N[C@@H](CC(C)C)C(=O)N[C@@H](CCN)C(=O)N[C@@H](C(=O)N[C@@H](CC(C)C)C(=O)N[C@@H](CO)C(N)=O)C(C)C [Analogue 16] (H-[Cha][Dab]I[Dab][dF]L[Dab][dV]LS-NH2)
[13]
  Sensitization factor, clarithromycin, Klebsiella pneumoniae ATCC 13883: 2,048–4,096
  Sensitization factor, rifampicin, Klebsiella pneumoniae ATCC 13883: ≥8,192
[2]; [17]
  Sensitization factor, ampicillin, Acinetobacter baumannii ATCC 19606: 2–4
  Sensitization factor, clarithromycin, Acinetobacter baumannii ATCC 19606: 2,048
  Sensitization factor, vancomycin, Acinetobacter baumannii ATCC 19606: 32–64
[2]
  Sensitization factor, rifampicin, Acinetobacter baumannii ATCC 19606: 4,096

## CCCCCCC(=O)N[C@@H](CCN)C(=O)N[C@H](C(=O)N[C@@H](CCN)C(=O)N[C@H](Cc1ccccc1)C(=O)N[C@@H](CC(C)C)C(=O)N[C@@H](CCN)C(=O)N[C@@H](C(=O)N[C@@H](CC(C)C)C(=O)N[C@@H](CO)C(N)=O)C(C)C)C(C)C [Analogue 2] (Heptanoyl-[Dab]V[Dab][dF]L[Dab][dV]LS-NH2)
[13]
  Sensitization factor, rifampicin, Klebsiella pneumoniae ATCC 13883: 4,096
[2]
  Sensitization factor, rifampicin, Acinetobacter baumannii ATCC 19606: 256–512

## Polymyxin B
K. pneumoniae UAMS-KPPR3
  MIC, K. pneumoniae UAMS-KPPR3: >32 µg/mL
[16]
  MIC, Klebsiella pneumoniae AR 0109: 16 to 32 µg/mL
E. coli UAMS-ECPR2
  MIC, E. coli UAMS-ECPR2: 32 µg/mL
K. pneumoniae UAMS-KPPR1
  MIC, K. pneumoniae UAMS-KPPR1: >32 µg/mL
E. coli UAMS-ECPR1
  MIC, E. coli UAMS-ECPR1: 32 µg/mL
